System: MS2 coat protein
Experiment: apparent Kd, MS2 coat protein; higher = weaker binding; RNA-MaP array; tryptophan 2.4 mM where present
Procedure, shortened: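 Stalled E. coli RNA polymerase transcribed the designs on Illumina sequencing-chip clusters. SNAP-549-labelled MS2 coat protein was titrated from 0.7 or 1.5 nM, doubling to 3 µM, without and then with constant ligand, in 100 mM Tris-HCl pH 7.5, 80 mM KCl, 4 mM MgCl2, BSA, DTT, yeast tRNA and Tween-20. Per-cluster binding curves were fitted to green signal normalised to red-channel RNA signal and control-cluster median Fmax. The apparent Kd is the median of the filtered fits.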

[1] = designed as: ON switch for tryptophan, no ligand
[2] = ligand present: tryptophan, designed as: ON switch for tryptophan
[3] = designed as: OFF switch for tryptophan, no ligand
[4] = ligand present: tryptophan, designed as: OFF switch for tryptophan

| Sequence | apparent Kd [1] [nM] | apparent Kd [2] [nM] | apparent Kd [3] [nM] | apparent Kd [4] [nM] |
| --- | --- | --- | --- | --- |
| GAGUACACUACGGCCGCCACUCAAGGAGCUACAUAGCUCCUAGACAUGAGGAUCACCCAUGUACCGAGGACCGGGUAGAUCCUUA | 187 | 97.3 | – | – |
| AGCGUGCAUCGGAAAACGAUGUACGCAAAUCGAGGACCGGUACGGCCGCCACUCGUCCUCAACAUGAGGAUCACCCAUGUAAUAA | – | – | 19.1 | 34.7 |
| AGUAUUGGAAACAGUACUAGUGAUCCGGUCCGAGGACCGGUACGGCCGCCACUCGAAUUAAAUAAACAUGAGGAUCACCCAUGUA | – | – | 16.8 | 46.1 |
| GUUAUAUCAAAAGAUGUAACAGUGGGUGAACGAGGACCGGUACGGCCGCCACUCGGACAUGAGGAUCACCCAUGUCCAUGUGAAA | – | – | 17.9 | 37.1 |
| GGUUGAUGACAUGAGGAUCACCCAUGUAGGCGAGGACCGGUACGGCCGCCACUCGACAUGAGGAUCACCCAUGUCGGCGUCCGUG | – | – | 15.2 | 26.2 |
| GCUAGGUCUACGGCCGCCACUAGACGUGGGUAAGACAUGAGGAUCACCCAUGUACUACGGGCGCUUAGGACCGGGUAGACCUAGC | 204 | 17.5 | – | – |
| CACAGUGCGAAAUUGAAUUCGCACGAUCCUCGAGGACCGGUACGGCCGCCACUCGCGCGGGUCGUACAUGAGGAUCACCCAUGUC | 257 | 368 | – | – |
| AAGGCACGAGACAUGAGGAUCACCCAUGUUCGAGGACCGGUACGGCCGCCACUCGGUGGACUCAUGGUAAAGCCGGUGAGCCAAA | 19.4 | 37.2 | – | – |
| GGGCGCUAUCCCGCGAGGGAUAGCGUUCGUCGAGGACCGGUACGGCCGCCACUCGAACGAGUGGUGACAUGAGGAUCACCCAUGU | – | – | 50.2 | 68.8 |
| AUACAUGAGGAUCACCCAUGUCCUCGUGAUCGAGGACCGGUACGGCCGCCACUCGGUCCUCGCGAGGUGGAGUCAAAGACUCCAA | 128 | 87.1 | – | – |
| GGUAUGUAUUCGGAAACGAAUGCAUACCAACGAGGACCGGUACGGCCGCCACUCGGCGGCGAUCAACAUGAGGAUCACCCAUGUA | – | – | 40.4 | 31 |
| UAAACUACACAUGAGGAUCACCCAUGUGGCCGAGGACCGGUACGGCCGCCACUCGUGUGUUAAUAAAAGAACCGCAAAGUUCUGU | 268 | 83.3 | – | – |
| GUUAUAACAAAAGUUGUAACAGUGGGUGAACGAGGACCGGUACGGCCGCCACUCGGACAUGAGGAUCACCCAUGUCCAUGUGAAA | – | – | 16.2 | 40.2 |
| AGAUGAGUCACGGCCGCCACUCUUCACAGGUUCACCCUUGGUUAACAUGAGGAUCACCCAUGUGGGAGGACCGGGUGAUGAGCAU | – | – | 13.7 | 33.4 |
| AAUAAUAGGUGAUCCUAACGAGUGGCAUAACGAGGACCGGUACGGCCGCCACUCGAACAUGAGGAUCACCCAUGUAGUCACUCGA | 189 | 362 | – | – |
| AGAUUCGACACGGCCGCCACUCGUGGAGGAUUUCCGAGUGUCGAACAUGAGGAUCACCCAUGUACGAGGACCGGGUGUUGAGUCU | – | – | 28.4 | 234 |
| AGCACUGUGACGGCCGCCACUACAUAAAUAGGGUGGUCAGGUUCAUUACAUGAGGAUCACCCAUGUAGGACCGGGUCUCAGUGCA | – | – | 9.99 | 9.55 |
| UCGGUUUUCUACAUGAGGAUCACCCAUGUCCGAGGACCGGUACGGCCGCCACUCGCAAUCAAACAGACGUGGGCCAAAUUUGCGU | – | – | 10 | 14.3 |
| UAACAUGAGGAUCACCCAUGUAUACUUAGUCGAGGACCGGUACGGCCGCCACUCGUACUUCAAGAUUUGGCGGAAAAUGUAUGUA | – | – | 12.5 | 15.1 |
| GAUUAAACAUGAGGAUCACCCAUGUAUAUACGAGGACCGGUACGGCCGCCACUCGAAAACGAGUAUCCUCGAAUAAACAUGAUAA | 37.2 | 67 | – | – |
| AAUGGUCGUACUGGAAUGGUGAUCCUCAAACGAGGACCGGUACGGCCGCCACUCGAUAACAUGAGGAUCACCCAUGUAAUAAUAA | – | – | 40.7 | 20.8 |
| CUACAUUUGUAGAAACCGGUCACCAUUAUUCGAGGACCGGUACGGCCGCCACUCGUAUCAUGUGAUACAUGAGGAUCACCCAUGU | 28.8 | 28.5 | – | – |
| GGUAUGUAUUCGGAAACGAAUGCAUACCAACGAGGACCGGUACGGCCGCCACUCGGGCGGCGAUCACAUGAGGAUCACCCAUGUA | – | – | 45.7 | 46.7 |
| AGACCCUUCACGGCCGCCACUCAUUUUAAGUAGAGAGAGUACAUGAGGAUCACCCAUGUGAGAGAGAGGACCGGGUGAGAUAUUA | 17.5 | 19.6 | – | – |
| GAUCAAAGAUCACAUGAGGAUCACCCAUGUCGAGGACCGGUACGGCCGCCACUCGCGGCGGUGAAAAUAGAUACAAAGUAUCUAU | – | – | 77.6 | 347 |
| GCUAGGUCUACGGCCGCCACUAGACGUGGGUAAGACAUGAGGAUCACCCAUGUACUACAGGCGGAUAGGACCGGGUAGACCUAGC | 114 | 14.3 | – | – |

Source: the EternaBench riboswitch data
